pKi: −log10 of the molar value. Activity calls are given as the source filed them. The calls are words filed in the database; no cut-off is given here.
Key:
Rattus norvegicus [1] = test: Compound was tested for its effect on animals. Value reported as number of rats disrupted in trained rats at a dose of 186 (nmol/kg); type: functional
Outline: (§1)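 Two-lever drug discrimination in food-restricted rats (~80% free-feeding weight) trained on FR 50 to tell saline from LSD tartrate (186 nmol/kg, 0.08 mg/kg ip, 30 min pre-session). Test drugs were given ip in saline, 1 mL/kg. Test sessions ran under extinction, ending at 50 presses on either lever. Testing required 85% training accuracy. Counts of rats tested and disrupted were recorded, plus the percentage selecting the drug lever.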

Rattus norvegicus [2] = test: Percentage of animals selecting drug lever in trained rats at a dose 12 (nmol/kg); type: functional; outline: as §1
Rattus norvegicus [3] = test: Compound was tested for its effect on animals. Value reported as number of rats disrupted in trained rats at a dose of 23 (nmol/kg); type: functional; outline: as §1
Rattus norvegicus [4] = test: Compound was tested for its effect on animals. Value reported as number of rats disrupted in trained rats at a dose of 93 (nmol/kg); type: functional; outline: as §1
Rattus norvegicus [5] = test: Effective dose in trained rats was determined at a dose of 12 (nmol/kg); type: functional
Rattus norvegicus [6] = test: Percentage of animals selecting drug lever in trained rats at a dose 47 (nmol/kg); type: functional
Outline: (§2)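 Drug-naive rats held at about 80% of free-feeding weight were trained on a two-lever FR50 food schedule to tell ip LSD tartrate (186 nmol/kg, 0.08 mg/kg) from saline, given 30 min before sessions. Test drugs were given ip in saline (1 mL/kg). Tests ran under extinction and ended at 50 presses on either lever. Rats had to hold 85% correct on training days. Read-out was % selecting the drug lever per dose.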

Rattus norvegicus [7] = test: Compound was tested for its effect on animals. Value reported as number of rats disrupted in trained rats at a dose of 47 (nmol/kg); type: functional; outline: as §1
Rattus norvegicus [8] = test: Percentage of animals selecting drug lever in trained rats at a dose 93 (nmol/kg); type: functional; outline: as §2
Rattus norvegicus [9] = test: Potency in trained rats was determined with relative to reference compound […] at a dose of 12 (nmol/kg); type: functional
[10] = biological target: T1, 5-hydroxytryptamine receptor 2A (Rattus norvegicus, UniProt P14842); test: (§3) Binding affinity was measured against 5-hydroxytryptamine 2A receptor by displacement of [3H]- ketanserin by lysergic acid amides
Outline: (§4)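 Rat frontal cortex membranes from pooled male Sprague-Dawley rats, preincubated at 37 °C, in 50 mM Tris HCl (pH 7.4) with 0.5 mM Na2EDTA, 0.1% ascorbate, 10 μM pargyline and 5.7 mM CaCl2. Triplicates. Three to four experiments combined.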

Rattus norvegicus [11] = test: Percentage of animals selecting drug lever in 1-Trained rats at a dose 186 (nmol/kg); type: functional; outline: as §1
Rattus norvegicus [12] = test: Compound was tested for its effect on animals. Value reported as number of rats disrupted in trained rats at a dose of 12 (nmol/kg); type: functional; outline: as §1
Rattus norvegicus [13] = test: Percentage of animals selecting drug lever in trained rats at a dose 23 (nmol/kg); type: functional; outline: as §1
Rattus norvegicus [14] = test: Effective dose in trained rats was determined at a dose of 47 (nmol/kg); type: functional
Rattus norvegicus [15] = test: Percentage of animals selecting drug lever in trained rats at a dose 290 (nmol/kg); type: functional; outline: as §1
Rattus norvegicus [16] = test: Compound was tested for its effect on animals. Value reported as number of rats disrupted in trained rats at a dose of 372 (nmol/kg); type: functional; outline: as §1
Rattus norvegicus [17] = test: Potency in trained rats was determined with relative to reference compound […] at a dose of 186 (nmol/kg); type: functional
Rattus norvegicus [18] = test: Percentage of animals selecting drug lever in trained rats at a dose 372 (nmol/kg); type: functional; outline: as §1
[19] = biological target: T2, 5-hydroxytryptamine receptor 1A (Rattus norvegicus, UniProt P19327); test: Binding affinity was measured against 5-hydroxytryptamine 1A receptor by displacement of [3H]8-OH-DPAT by lysergic acid amides
T2 sequence (P19327 whole entry): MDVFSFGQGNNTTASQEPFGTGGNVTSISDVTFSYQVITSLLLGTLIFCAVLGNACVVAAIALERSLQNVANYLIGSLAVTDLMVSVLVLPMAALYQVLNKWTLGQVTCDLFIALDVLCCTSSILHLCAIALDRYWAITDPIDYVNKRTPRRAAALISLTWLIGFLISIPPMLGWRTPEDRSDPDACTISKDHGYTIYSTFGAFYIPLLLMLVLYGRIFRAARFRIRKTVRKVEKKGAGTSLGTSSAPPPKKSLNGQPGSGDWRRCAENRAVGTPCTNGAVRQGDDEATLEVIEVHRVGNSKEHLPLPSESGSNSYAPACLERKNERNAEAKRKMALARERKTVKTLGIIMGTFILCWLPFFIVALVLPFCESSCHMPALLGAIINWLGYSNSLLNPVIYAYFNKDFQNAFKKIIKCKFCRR
Outline: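 Rat hippocampal membranes from pooled male Sprague-Dawley rats, preincubated at 37 °C, in 50 mM Tris HCl (pH 7.4) with 0.5 mM Na2EDTA, 0.1% ascorbate and 10 μM pargyline. Competition against 0.75 nM [3H]-8-OH-DPAT for 10 min at 37 °C, then GF/C filtration and scintillation counting. Triplicates. Three to four experiments combined, analysed with EBDA/LIGAND.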

Rattus norvegicus [20] = test: Percentage of animals selecting drug lever in trained rats at a dose 465 (nmol/kg); type: functional; outline: as §2
Rattus norvegicus [21] = test: Compound was tested for its effect on animals. Value reported as number of rats disrupted in trained rats at a dose of 465 (nmol/kg); type: functional; outline: as §1
Rattus norvegicus [22] = test: Compound was tested for its effect on animals. Value reported as number of rats disrupted in trained rats at a dose of 290 (nmol/kg); type: functional; outline: as §1
Rattus norvegicus [23] = test: Compound was tested for its effect on animals. Value reported as number of rats disrupted in trained rats at a dose of 1760 (nmol/kg); type: functional; outline: as §1
Rattus norvegicus [24] = test: Percentage of animals selecting drug lever in trained rats at a dose 1760 (nmol/kg); type: functional; outline: as §1
Rattus norvegicus [25] = test: Effective dose in trained rats was determined at a dose of 220 (nmol/kg); type: functional, organism-based
[26] = biological target: T1, 5-hydroxytryptamine receptor 2A; test: as §3; remark: listed apart in the source
Outline: as §4, with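 “CaCl2. Displacement of 0.75 nM [3H]ketanserin with 200–400 μg protein for 15 min at 37 °C, then GF/C filtration.” for “CaCl2.”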

Rattus norvegicus [27] = test: Percentage of animals selecting drug lever in trained rats at a dose 440 (nmol/kg); type: functional; outline: as §1
Rattus norvegicus [28] = test: Compound was tested for its effect on animals. Value reported as number of rats disrupted in trained rats at a dose of 440 (nmol/kg); type: functional; outline: as §1
Rattus norvegicus [29] = test: Percentage of animals selecting drug lever in trained rats at a dose 220 (nmol/kg); type: functional; outline: as §1
Rattus norvegicus [30] = test: Compound was tested for its effect on animals. Value reported as number of rats disrupted in trained rats at a dose of 220 (nmol/kg); type: functional; outline: as §1
Rattus norvegicus [31] = test: Effective dose in trained rats was determined at a dose of 55 (nmol/kg) Value in parentheses are with 95% confidence intervals; type: functional
Rattus norvegicus [32] = test: Compound was tested for its effect on animals. Value reported as number of rats disrupted in trained rats at a dose of 110 (nmol/kg); type: functional; outline: as §1
Rattus norvegicus [33] = test: Compound was tested for its effect on animals. Value reported as number of rats disrupted in trained rats at a dose of 55 (nmol/kg); type: functional; outline: as §1
Rattus norvegicus [34] = test: Percentage of animals selecting drug lever in 1-Trained rats at a dose 220 (nmol/kg); type: functional; outline: as §1
Rattus norvegicus [35] = test: Percentage of animals selecting drug lever in trained rats at a dose 55 (nmol/kg); type: functional; outline: as §2
Rattus norvegicus [36] = test: Percentage of animals selecting drug lever in 1-Trained rats at a dose 110 (nmol/kg); type: functional; outline: as §1
Rattus norvegicus [37] = test: Potency in trained rats was determined with relative to reference compound […] at a dose of 55 (nmol/kg); type: functional
Rattus norvegicus [38] = test: Percentage of animals selecting drug lever in trained rats at a dose 213 (nmol/kg); type: functional; outline: as §1
Rattus norvegicus [39] = test: Percentage of animals selecting drug lever in trained rats at a dose 86 (nmol/kg); type: functional; outline: as §2
Rattus norvegicus [40] = test: Effective dose in trained rats was determined at a dose of 86 (nmol/kg); type: functional, organism-based
Rattus norvegicus [41] = test: Percentage of animals selecting drug lever in trained rats at a dose 171 (nmol/kg); type: functional; outline: as §1
Rattus norvegicus [42] = test: Compound was tested for its effect on animals. Value reported as number of rats disrupted in trained rats at a dose of 128 (nmol/kg); type: functional; outline: as §1
Rattus norvegicus [43] = test: Compound was tested for its effect on animals. Value reported as number of rats disrupted in trained rats at a dose of 213 (nmol/kg); type: functional; outline: as §1
Rattus norvegicus [44] = test: Compound was tested for its effect on animals. Value reported as number of rats disrupted in trained rats at a dose of 171 (nmol/kg); type: functional; outline: as §1
Rattus norvegicus [45] = test: Compound was tested for its effect on animals. Value reported as number of rats disrupted in trained rats at a dose of 426 (nmol/kg); type: functional; outline: as §1
Rattus norvegicus [46] = test: Percentage of animals selecting drug lever in trained rats at a dose 426 (nmol/kg); type: functional; outline: as §1
Rattus norvegicus [47] = test: Compound was tested for its effect on animals. Value reported as number of rats disrupted in trained rats at a dose of 86 (nmol/kg); type: functional; outline: as §1
Rattus norvegicus [48] = test: Percentage of animals selecting drug lever in trained rats at a dose 128 (nmol/kg); type: functional; outline: as §1

T1 sequence (P14842 whole entry): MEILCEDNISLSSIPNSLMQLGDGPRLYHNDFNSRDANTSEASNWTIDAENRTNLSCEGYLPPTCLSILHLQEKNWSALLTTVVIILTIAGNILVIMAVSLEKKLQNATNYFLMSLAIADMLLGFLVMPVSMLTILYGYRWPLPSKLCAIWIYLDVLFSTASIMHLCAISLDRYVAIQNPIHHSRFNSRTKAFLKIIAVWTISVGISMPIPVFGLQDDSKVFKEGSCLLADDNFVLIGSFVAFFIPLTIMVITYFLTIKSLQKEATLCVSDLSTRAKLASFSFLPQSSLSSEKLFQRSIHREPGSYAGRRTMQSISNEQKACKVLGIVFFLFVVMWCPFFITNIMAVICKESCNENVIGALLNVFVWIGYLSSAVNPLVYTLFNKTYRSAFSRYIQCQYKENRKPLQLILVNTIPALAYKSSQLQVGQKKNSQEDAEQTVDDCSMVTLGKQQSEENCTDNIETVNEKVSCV

CC[C@@H](C)NC(=O)[C@@H]1C=C2c3cccc4[nH]cc(c34)C[C@H]2N(C)C1 [listing 1 of 2 here] gave a D (Rattus norvegicus [1]) of 0%, an SDL (Rattus norvegicus [2]) of 13% and a D (Rattus norvegicus [3]) of 0%. It also gave a D (Rattus norvegicus [4]) of 0%, an ED50 (Rattus norvegicus [5]) of 0.033 µmol/kg and an SDL (Rattus norvegicus [6]) of 75%. It also gave a D (Rattus norvegicus [7]) of 0%, an SDL (Rattus norvegicus [8]) of 75% and a Potency (Rattus norvegicus [9]) of 1.45. It also gave a pKi [10] of 8.06, an SDL (Rattus norvegicus [11]) of 88% and a D (Rattus norvegicus [12]) of 0%. For the same compound, the SDL (Rattus norvegicus [13]) was 50%.

With CC[C@@H](C)NC(=O)[C@@H]1C=C2c3cccc4[nH]cc(c34)C[C@H]2N(C)C1 [listing 2 of 2 here] the D (Rattus norvegicus [1]) was 27%, the ED50 (Rattus norvegicus [14]) was 0.124 µmol/kg and the D (Rattus norvegicus [4]) was 0%. For the same compound, the SDL (Rattus norvegicus [15]) was 67%, the D (Rattus norvegicus [7]) was 10% and the D (Rattus norvegicus [16]) was 0%. It also gave a Potency (Rattus norvegicus [17]) of 0.39, an SDL (Rattus norvegicus [18]) of 75% and an SDL (Rattus norvegicus [8]) of 50%. It also gave a pKi [19] of 8.34, an SDL (Rattus norvegicus [20]) of 100% and a D (Rattus norvegicus [21]) of 10%. It also gave a pKi [10] of 7.47 and a D (Rattus norvegicus [22]) of 10%.

CCCC(C)NC(=O)[C@@H]1C=C2c3cccc4[nH]cc(c34)C[C@H]2N(C)C1 (some centres undefined) was tested, and the D (Rattus norvegicus [1]) was 0%, the D (Rattus norvegicus [23]) was 11% and the SDL (Rattus norvegicus [24]) was 25%. For the same compound, the ED50 (Rattus norvegicus [25]) was “inactive”, the pKi [26] was 6.98 and the SDL (Rattus norvegicus [27]) was 0%. For the same compound, the D (Rattus norvegicus [28]) was 0%, the SDL (Rattus norvegicus [29]) was 0% and the pKi [19] was 8.10.

Compound CCC[C@@H](C)NC(=O)[C@@H]1C=C2c3cccc4[nH]cc(c34)C[C@H]2N(C)C1 has a D (Rattus norvegicus [30]) of 30%, an ED50 (Rattus norvegicus [31]) of 0.102 µmol/kg and a D (Rattus norvegicus [32]) of 0%. For the same compound, the D (Rattus norvegicus [33]) was 0%, the SDL (Rattus norvegicus [34]) was 100% and the SDL (Rattus norvegicus [35]) was 14%. The SDL (Rattus norvegicus [36]) was 44%, the pKi [19] was 9.22 and the pKi [10] was 8.35. It also gave a Potency (Rattus norvegicus [37]) of 0.47.

In the case of CCCC[C@@H](C)NC(=O)[C@@H]1C=C2c3cccc4[nH]cc(c34)C[C@H]2N(C)C1, the SDL (Rattus norvegicus [38]) was 50%, the SDL (Rattus norvegicus [39]) was 22% and the ED50 (Rattus norvegicus [40]) was “Weak activity”. The SDL (Rattus norvegicus [41]) was 55%, the D (Rattus norvegicus [42]) was 0% and the D (Rattus norvegicus [43]) was 27%. It also gave a D (Rattus norvegicus [44]) of 0%, a pKi [19] of 9.49 and a D (Rattus norvegicus [45]) of 0%. For the same compound, the SDL (Rattus norvegicus [46]) was 0%, the pKi [10] was 7.80 and the D (Rattus norvegicus [47]) was 10%. The SDL (Rattus norvegicus [48]) was 40%.

Source: ChEMBL document CHEMBL1128272, “Stereoselective LSD-like activity in a series of d-lysergic acid amides of (R)- and (S)-2-aminoalkanes” (J Med Chem, 1995)
